In ChEMBL document CHEMBL1154421, “In vitro suppression of K65R reverse transcriptase-mediated tenofovir- and adefovir-5'-diphosphate resistance conferred by the boranophosphonate derivatives” (Antimicrob Agents Chemother, 2007):

What was measured:
[1] = biological target: T1, Human immunodeficiency virus type 1 reverse transcriptase (Human immunodeficiency virus 1, UniProt Q72547); assay: Binding affinity to HIV1 wild type reverse transcriptase p66/p51 expressed in Escherichia coli assessed as incorporation of drug to DNA by gel electrophoresis
Outline: (§1)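 Pre-steady-state single-nucleotide incorporation, rapid quench over 10 ms to 30 s. Primer is a 5'-32P-labelled 21-mer annealed to a 31-mer DNA template. Products resolved on 14% acrylamide/8 M urea gels and phosphorimaged. kpol and Kd fitted to a hyperbola.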

[2] = biological target: T2, Human immunodeficiency virus type 1 reverse transcriptase (Human immunodeficiency virus 1, UniProt Q72547, K65R); assay: Binding affinity to HIV1 recombinant reverse transcriptase p66/p51 K65R mutant expressed in Escherichia coli assessed as incorporation of drug to DNA by gel electrophoresis; outline: as §1
[3] = biological target: Human immunodeficiency virus type 1 reverse transcriptase (Human immunodeficiency virus 1) (UniProt Q72547); assay: Binding affinity to wild type reverse transcriptase assessed as ratio of catalytic rate constant to Kd for incorporation of drug to DNA by gel electrophoresis; outline: as §1
[4] = system: Human immunodeficiency virus type 1 reverse transcriptase (Human immunodeficiency virus 1), Q72547 [K65R]; assay: Binding affinity to HIV1 recombinant reverse transcriptase p66/p51 K65R mutant expressed in Escherichia coli assessed as ratio of catalytic rate constant to Kd for incorporation of drug to DNA by gel electrophoresis; outline: as §1
[5] = biological target: Human immunodeficiency virus type 1 reverse transcriptase (Human immunodeficiency virus 1) (UniProt Q72547); assay: Inhibition of HIV1 wild type reverse transcriptase p66/p51 DNA polymerase activity assessed as formation of terminated DNA products; parameters: concentration or dose not given beside the values; conditions: concentration not given here
[6] = biological target: Human immunodeficiency virus type 1 reverse transcriptase (Human immunodeficiency virus 1) (UniProt Q72547); assay: Binding affinity to HIV1 wild type reverse transcriptase p66/p51 assessed as ratio of catalytic rate constant to Kd for dATP to drug by gel electrophoresis; outline: as §1
[7] = biological target: T1, Human immunodeficiency virus type 1 reverse transcriptase; assay: Inhibition of HIV1 wild type reverse transcriptase p66/p51 expressed in Escherichia coli using calf thymus DNA substrate
Outline: (§2)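 Recombinant p66/p51 RT, coexpressed with HIV-1 protease in E. coli, affinity-purified and active-site titrated. Reactions used 10 nM RT, 250 µg/ml activated calf thymus DNA and 5 µM each dNTP with [3H]dATP (100 µCi/mmol), run for 15 min across increasing inhibitor. Samples spotted in duplicate on DE81 discs, washed in 0.3 M ammonium formate pH 8.0 and ethanol, then scintillation counted. IC50 averaged from at least three independent experiments.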

[8] = biological target: T2, Human immunodeficiency virus type 1 reverse transcriptase; assay: Inhibition of HIV1 reverse transcriptase p66/p51 K65R mutant expressed in Escherichia coli using calf thymus DNA substrate; outline: as §2
[9] = system: Human immunodeficiency virus 1; assay: Ratio of IC50 for HIV1 reverse transcriptase p66/p51 K65R mutant to IC50 for HIV1 wild type reverse transcriptase; outline: as §2
[10] = system: Human immunodeficiency virus 1; assay: Inhibition of HIV1 […] reverse transcriptase p66/p51 R72A mutant DNA polymerase activity assessed as formation of terminated DNA products; conditions: concentration not given here
Outline: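 Polymerization rate gel assay with WT or R72A RT (50 nM) and 25 nM 5'-labelled oligo(dA)21 annealed to poly(rU)31, in RT buffer at 37°C. Extension followed over the first seconds with dATP or analogues. Products separated by denaturing gel electrophoresis and autoradiographed.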

[11] = system: Human immunodeficiency virus type 1 reverse transcriptase (Human immunodeficiency virus 1), Q72547 [K65R]; assay: Binding affinity to HIV1 recombinant reverse transcriptase p66/p51 K65R mutant assessed as ratio of catalytic rate constant to Kd for dATP to drug by gel electrophoresis; outline: as §1

Structure (SMILES)	Kd [1] [µM]	Kd [2] [µM]	Ratio [3]	Ratio [4]	inhibition [5] [%]	Ratio [6]	IC50 [7] [µM]	IC50 [8] [µM]	Ratio IC50 [9]	inhibition [10] [%]	Ratio [11]
Nc1ncnc2c1ncn2[C@H]1C[C@H](O)[C@@H](COP(=O)(O)OP(=O)(O)OP(=O)(O)O)O1	7.5	6.9	6.7	1.7	75	–	–	–	–	–	–
Nc1ncnc2c1ncn2CCOCP(=O)(O)OP(=O)(O)OP(=O)(O)O [ADEFOVIR DIPHOSPHATE]	7.9	7.7	0.9	0.1	72	7.7	8.3	52	6	1.6	17.9
BP(=O)(CO[C@H](C)Cn1cnc2c(N)ncnc21)OP(=O)(O)OP(=O)(O)O (some centres undefined)	33	35	0.7	0.17	74	9.6	14.5	18	1.2	45	10
BP(=O)(COCCn1cnc2c(N)ncnc21)OP(=O)(O)OP(=O)(O)O (centres undefined)	6.5	7.1	0.3	0.2	69	21.7	17	12	0.7	53	8.8
C[C@H](Cn1cnc2c(N)ncnc21)OCP(=O)(O)OP(=O)(O)OP(=O)(O)O	23	18	0.3	0.02	74	21.9	22	170	8	0.2	97.8
